Assays:
[1] = test system: PBMC; experiment: Cytotoxicity against human PBMC at 40 to 80 uM after 24 to 48 hrs by MTT assay; type: cell-based
Method in brief: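 hPBMC from fresh blood of three healthy male volunteers, isolated on Ficoll-Hypaque (1.077 g/mL) at 900g for 30 min and washed, then seeded in complete RPMI-1640. Exposed to 10–80 μM for 24 and 48 h, with DMSO below 0.05%. MTT was read at 492 nm after formazan in DMSO. Inhibition % = (control−sample)/(control−blank)×100; mean ± SD, three independent experiments.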

[2] = test system: HT-1080; experiment: Cytotoxicity against human HT1080 cells assessed as growth inhibition after 24 hrs by MTT assay; type: functional, cell-based; conditions: HT-1080, 24 h

| SMILES | Activity [1] | IC50 [2] [µM] |
| --- | --- | --- |
| CC(=O)O[C@H]1C(=O)[C@@]2(C)[C@H]([C@H](OC(=O)c3ccccc3)[C@]3(O)C[C@H](OC(=O)[C@H](O)[C@@H](NC(=O)c4ccccc4)c4ccccc4)C(C)=C1C3(C)C)[C@]1(OC(C)=O)CO[C@@H]1C[C@@H]2O [PACLITAXEL] | Non-toxic | 6 |
| O=c1[nH]cc(F)c(=O)[nH]1 [FLUOROURACIL] | Non-toxic | 70.8 |

— ChEMBL document CHEMBL2380219, “Physalin A induces apoptotic cell death and protective autophagy in HT1080 human fibrosarcoma cells” (J Nat Prod, 2013)
